# What was measured:
# Canis familiaris [1] = experiment: Compound administered intravenously at a dose of 5 mg/kg was evaluated for salidiuretic activity measured as sodium ion excretion in Dog; Value ranges from 400-599; type: ADME, organism-based, Canis lupus familiaris, Urine; parameters: dose 5 mg/kg, route intravenous; settings: in vivo, iv
# Procedure, shortened: (§1)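 Conditioned female mongrel dogs, postabsorptive, water-loaded (500 mL po) 1 h before sodium pentobarbital anesthesia (30 mg/kg iv). Bladder catheter; creatinine 4 g sc; phosphate–mannitol buffer pH 7.4 infused (3.0 mL/min) throughout. […] Urine Na+ measured; response scored 0–6.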
# [2] = Evaluated for salidiuretic activity measured as sodium ion excretion in Rat, administered orally at a dose of 16.5 mg/kg; type: organism-based; parameters: dose 16.5 mg/kg; settings: Urine
# Procedure, shortened: (§2)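 Female Charles-River rats (150–170 g), overnight on sugar diet with water ad libitum. Compound dissolved in DMF, diluted with water containing Tween 80 (final 4% DMF), given po in 5.0 mL; concurrent vehicle placebo. Three rats per metabolism cage; 0–5 h urine analysed for Na+, K+, Cl-. Values: mequiv × 100 per cage, geometric means of three cages per dose; scored 0–6 by Na+.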
# [3] = Compound administered orally at a dose of 5 mg/kg was evaluated for salidiuretic activity measured as sodium ion excretion in Rat; type: organism-based; parameters: dose 5 mg/kg; settings: Urine; procedure, shortened: as §2
# Rattus norvegicus [4] = experiment: Compound administered orally at a dose of 81 mg/kg was evaluated for salidiuretic activity measured as sodium ion excretion in Rat; type: ADME, organism-based, Urine; parameters: dose 81 mg/kg, route oral; unit not given beside the values; settings: in vivo, po; procedure, shortened: as §2
# Rattus norvegicus [5] = experiment: Evaluated for salidiuretic activity measured as sodium ion excretion in Rat, administered orally at a dose of 50 mg/kg; type: functional, Urine; parameters: unit not given beside the values; settings: route oral; procedure, shortened: as §2
# Canis familiaris [6] = experiment: Compound administered intravenously was evaluated for salidiuretic activity measured as sodium ion excretion in Dog; Value ranges from 100-249; type: ADME, organism-based, Canis lupus familiaris, Urine; settings: in vivo, iv; procedure, shortened: as §1
# Canis familiaris [7] = experiment: Compound administered intravenously at a dose of 5 mg/kg was evaluated for salidiuretic activity measured as sodium ion excretion in Dog; Value ranges from 600-799; type: ADME, organism-based, Canis lupus familiaris, Urine; parameters: dose 5 mg/kg, route intravenous; unit not given beside the values; settings: in vivo, iv; procedure, shortened: as §1
# Canis familiaris [8] = experiment: Compound administered intravenously was evaluated for salidiuretic activity measured as sodium ion excretion in Dog; Value ranges from 100-299; type: ADME, organism-based, Canis lupus familiaris, Urine; settings: in vivo, iv; procedure, shortened: as §1
# Rattus norvegicus [9] = experiment: Compound administered orally at a dose of 1 mg/kg was evaluated for salidiuretic activity measured as sodium ion excretion in Rat; settings: in vivo, po
# Canis familiaris [10] = experiment: Compound administered intravenously was evaluated for salidiuretic activity measured as sodium ion excretion in Dog; Value ranges from 600-799; type: ADME, organism-based, Canis lupus familiaris, Urine; settings: in vivo, iv; procedure, shortened: as §1
# Canis familiaris [11] = experiment: Compound administered intravenously at a dose of 5 mg/kg was evaluated for salidiuretic activity measured as sodium ion excretion in Dog; Value ranges from 0-99; type: ADME, organism-based, Canis lupus familiaris, Urine; parameters: dose 5 mg/kg, route intravenous; settings: in vivo, iv; procedure, shortened: as §1
# Canis familiaris [12] = experiment: Compound administered intravenously was evaluated for salidiuretic activity measured as sodium ion excretion in Dog; Value ranges from 400-599; type: ADME, organism-based, Canis lupus familiaris, Urine; settings: in vivo, iv; procedure, shortened: as §1
SMILES,Diuretic activity [2],Diuretic activity [3],Diuretic activity (Rattus norvegicus [4]),Diuretic activity (Rattus norvegicus [5]),further results
CCSc1cc(C(C)(C)C)cc(CN)c1O.Cl,0.5,0.3,1.5,1.2,Diuretic activity (Canis familiaris [1]): 400
Cc1cc(Cl)c(O)c(CN)c1C.Cl,1.4,0.5,2.9,2.4,Diuretic activity (Canis familiaris [1]): 400
CCc1ccc(O)c(CN)c1.Cl,0.5,0.3,1.5,1.2,Diuretic activity (Canis familiaris [6]): 100
C=CCc1cc(CN)c(O)c(OC)c1.Cl,1.4,0.5,2.9,2.4,Diuretic activity (Canis familiaris [7]): 600
COc1cc(O)c(CN)c(OC)c1Cl.Cl,–,–,–,–,Diuretic activity (Canis familiaris [8]): 100
Br.Cc1c(C)c(CN)c(O)c(Cl)c1Cl,3.3,2.6,–,3.6,Diuretic activity (Rattus norvegicus [9]): 0.7; Diuretic activity (Canis familiaris [7]): 600
CCc1c(Cl)cc(CN)c(O)c1Cl.Cl,0.6,0.4,2.4,1.8,Diuretic activity (Canis familiaris [1]): 400
CSc1cc(C(C)(C)C)cc(CN)c1O.Cl,3.3,2.6,–,3.6,Diuretic activity (Rattus norvegicus [9]): 0.7; Diuretic activity (Canis familiaris [7]): 600
Cc1cc(C(C)(C)C)cc(CN)c1O.Cl,–,–,–,–,Diuretic activity (Canis familiaris [10]): 600
CCCC(=O)c1cc(C)c(O)c(CN)c1.Cl,–,–,–,–,Diuretic activity (Canis familiaris [6]): 100
Cc1cc(C)c(CN)c(O)c1.Cl,–,–,< 0.3,<0.2,Diuretic activity (Canis familiaris [11]): 0; Diuretic activity (Rattus norvegicus [9]): 1
CC1(c2cc(I)c(O)c(CN)c2)CCCC1.Cl,–,–,–,–,Diuretic activity (Canis familiaris [12]): 400
Cc1c(C)c(Cl)c(C)c(CN)c1O.Cl,–,–,–,–,Diuretic activity (Canis familiaris [10]): 600
Cc1cc(Cl)c(O)c(CN)c1Cl.Cl,–,–,–,–,Diuretic activity (Canis familiaris [12]): 400
CCOc1c(Cl)c(O)c(CN)c(OCC)c1Cl.Cl,1.4,0.5,2.9,2.4,Diuretic activity (Canis familiaris [11]): 0
CCC(C)(C)c1cc(Cl)c(O)c(CN)c1.Cl,1.4,0.5,2.9,2.4,Diuretic activity (Canis familiaris [7]): 600

# Reference: ChEMBL document CHEMBL1121573, “2-(Aminomethyl)phenols, a new class of saluretic agents. 1. Effects of nuclear substitution” (J Med Chem, 1980)
